Hits are enriched below; roughly 0.7% of the tested compounds scored in any of these assays.
CaV13 ICDI inh – Disruptors of the CACNA1D IQ motif to Ca2+-dependent inactivation inhibitor domain association, primary screening, Förster resonance energy transfer in intact living …; HEK cells, CFP/YFP FRET ICDI-IQ, plate reader, 10 min; percent FRET-ratio fall versus neutral wells; inhibition, % at 12.3 µM; actives 0.098% (n = 340,000);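 active = mean replicate inhibition of at least 30% and at least 1% of replicates passing that level; inconclusive = only one of the two criteria is met; inactive = neither criterion is met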
RAD52 inh – RAD52 (human) annealing inhibition. P43351. recombinant RAD52 DNA annealing, FRET fluorescence. inhibition, % at 18.7 µM. actives 0.46% (n = 360,000). AID 651710;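 active = every replicate showing at least 50% inhibition; inconclusive = mean inhibition at least 50% but not in every replicate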
Glyco luc inh – blocks N-linked glycosylation in D54 reporter cells; D54 ERlucT glycosylation luciferase reporter, 24 h; percent of 100 nM tunicamycin response; reporter increase, % at 12.5 µM; actives 0.23% (n = 360,000);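 active = mean luciferase reporter signal, scaled so untreated is 0 and the glycosylation-blocking control 100, at or above a set limit in every replicate; inconclusive = mean reaches the limit but not every replicate does; inactive = mean below the limit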;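 also: luciferase carries N-glycosylation sites so blocking glycosylation raises the light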
RAD54 inh – blocks human RAD54 Holliday junction branch migration; actives 0.14% (n = 360,000); inhibition, % at 10.4 µM; FAM/BHQ fluorescence;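 active = mean normalized replicate activity at least 40 and at least half of replicates scoring 40 or more; inconclusive = only one of the two criteria met; inactive = mean below 40 and under half of replicates reaching 40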;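 also: inhibitors cause a drop in the FAM fluorescence signal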
Target sequence (Q92698 whole entry, looked up): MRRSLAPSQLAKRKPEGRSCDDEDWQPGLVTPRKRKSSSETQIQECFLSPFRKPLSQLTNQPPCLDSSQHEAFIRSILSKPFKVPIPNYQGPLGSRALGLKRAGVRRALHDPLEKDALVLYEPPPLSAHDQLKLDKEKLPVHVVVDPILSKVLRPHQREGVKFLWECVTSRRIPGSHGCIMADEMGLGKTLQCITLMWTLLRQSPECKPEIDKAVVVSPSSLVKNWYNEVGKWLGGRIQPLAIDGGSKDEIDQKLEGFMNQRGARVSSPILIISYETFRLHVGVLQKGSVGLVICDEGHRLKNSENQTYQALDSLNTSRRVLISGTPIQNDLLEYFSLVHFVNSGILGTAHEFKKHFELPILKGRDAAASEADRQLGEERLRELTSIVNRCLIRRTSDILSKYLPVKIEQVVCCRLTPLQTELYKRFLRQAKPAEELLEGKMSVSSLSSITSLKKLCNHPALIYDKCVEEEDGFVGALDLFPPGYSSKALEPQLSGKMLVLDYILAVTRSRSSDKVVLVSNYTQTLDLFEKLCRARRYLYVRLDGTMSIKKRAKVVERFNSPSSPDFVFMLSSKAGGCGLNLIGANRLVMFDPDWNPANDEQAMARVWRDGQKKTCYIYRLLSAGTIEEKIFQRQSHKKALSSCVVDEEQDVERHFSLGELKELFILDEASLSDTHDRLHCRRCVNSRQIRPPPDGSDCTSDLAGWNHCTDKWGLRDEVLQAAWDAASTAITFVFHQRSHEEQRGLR
FN deposit inh – fibronectin deposition inhibition; inhibition, % at 12.6 µM; AH1F fibroblasts, Alexa488-fibronectin deposition fluorescence, overnight; actives 0.086% (n = 350,000);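 active = mean inhibition across replicates of 30% or more, regardless of how many single replicates reach that level; inconclusive = mean under 30% yet at least half of replicates reach 30%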
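Schedule: 1 h cell adhesion before compound, then overnight fibronectin incubation; test system: AH1F fibroblast monolayer depositing Alexa488-labelled fibronectin into matrix; quantity: 10000 AH1F cells per well; probe or stimulus: fluorescent fibronectin at 24 nM final; signal: fluorescence, ex 485 nm, em 525 nm; evaluation: percent inhibition as loss of matrix-bound fibronectin fluorescence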
DNA binding – binds DNA, flagging false Rad54 inhibitor hits. shares compounds with RAD54 inh. Acridine orange-DNA displacement, fluorescence polarization, 20 min. AC50, µM (doses to about 35 µM). actives 8% (n = 460). AID 651673;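 active = signal drop giving an AC50 within twice the top valid tested concentration of each sample, actives reach about 35 µM in these data; inactive = activity opposite to expected, plus the rest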;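 also: polarization loss reports compound binding to salmon sperm DNA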
A number is an active result.

How did O=C(Nc1cccc(Br)c1)c1cc(S(=O)(=O)N2CCOCC2)cs1 do in these assays?
CaV13 ICDI inh: inactive; RAD52 inh: inactive; Glyco luc inh: inactive; RAD54 inh: 52; FN deposit inh: inactive; DNA binding: inactive

Results for COc1ccc2c3c(n(C)c2c1)[C@H](CO)NCC31CN(C(=O)Nc2ccc3c(c2)OCO3)C1 ?
RAD52 inh: inactive

What do the screens show for `Nc1ccc(-c2cnc3ccccc3n2)cc1`?
CaV13 ICDI inh: inactive; RAD52 inh: inactive; Glyco luc inh: inactive; RAD54 inh: inactive; FN deposit inh: inactive

How did Cc1ccc2oc(=O)c3cc(C(=O)NCCCN4CCN(C)CC4)sc3c2c1 do in these assays?
CaV13 ICDI inh: inactive; RAD52 inh: inactive; Glyco luc inh: inactive; RAD54 inh: 62; FN deposit inh: inactive; DNA binding: inactive

How did CCOC(=O)c1cnc2c(Cl)cccc2c1NCCCN1CCOCC1 do in these assays?
CaV13 ICDI inh: inactive; RAD52 inh: inactive; Glyco luc inh: inactive; RAD54 inh: inconclusive; FN deposit inh: inactive; DNA binding: inactive

Results for COCCN1CCn2c(nc3cc(NC(C)=O)ccc32)C1 ?
CaV13 ICDI inh: inactive; RAD52 inh: inactive; Glyco luc inh: inactive; RAD54 inh: inactive; FN deposit inh: inactive

How did COc1ccc(C#Cc2ccc([C@@H]3[C@H]4CN(C(=O)Nc5cccc(F)c5)CCCCN4[C@H]3CO)cc2)cc1 do in these assays?
RAD52 inh: inactive; RAD54 inh: inactive

What do the screens show for `Cc1ccc2oc(=O)c3cc(C(=O)NCCCN4C(C)CCCC4C)sc3c2c1` (stereo not drawn)?
CaV13 ICDI inh: inactive; RAD52 inh: inactive; Glyco luc inh: inactive; RAD54 inh: 54; FN deposit inh: inactive; DNA binding: inactive

What do the screens show for `CC(C)NC1CCC(Nc2ccnc3cc(Cl)ccc23)CC1` (stereo not drawn)?
CaV13 ICDI inh: inactive; RAD52 inh: inactive; Glyco luc inh: inactive; RAD54 inh: inconclusive; FN deposit inh: inactive; DNA binding: inactive

What do the screens show for `CC(=O)Nc1ccc(NC(=O)CSc2ncc(C(=O)Nc3ccccc3)c(=O)n2C)cc1`?
CaV13 ICDI inh: inactive; RAD52 inh: inactive; Glyco luc inh: inactive; RAD54 inh: inactive; FN deposit inh: inactive

How did O=C(COc1ccc2c(-c3ccccc3)cc(=O)oc2c1)NC(Cc1c[nH]c2ccccc12)C(=O)O (stereo not drawn) do in these assays?
CaV13 ICDI inh: inactive; RAD52 inh: inactive; Glyco luc inh: inactive; RAD54 inh: inactive; FN deposit inh: inactive

Results for CCCCNC(=S)NCC(c1ccccc1)c1c[nH]c2ccccc12 (stereo not drawn) ?
CaV13 ICDI inh: inactive; RAD52 inh: inactive; Glyco luc inh: inactive; RAD54 inh: inactive; FN deposit inh: inactive

How did CC(CCCN1CCCC1)Nc1ccnc2cc(Cl)ccc12 (stereo not drawn) do in these assays?
CaV13 ICDI inh: inactive; RAD52 inh: 51; Glyco luc inh: inactive; RAD54 inh: 55; DNA binding: inactive

Results for CC(C)NC(=O)Nc1ccc2c(c1)CC(=O)N([C@H](C)CO)C[C@@H](C)[C@H](CN(C)S(=O)(=O)c1cn(C)cn1)O2 ?
RAD52 inh: inactive; RAD54 inh: inactive

What do the screens show for `COc1cc2nc(N(C)C)nc(N)c2cc1OC`?
CaV13 ICDI inh: inactive; Glyco luc inh: 48; RAD54 inh: 94; DNA binding: inactive

How did O=C(Nc1ccccc1)c1cc(S(=O)(=O)N2CCOCC2)cs1 do in these assays?
CaV13 ICDI inh: inactive; Glyco luc inh: inactive; RAD54 inh: inconclusive; DNA binding: inactive

What do the screens show for `O=C(NCCCN1CCCCCC1)c1cc2c(=O)oc3ccccc3c2s1`?
CaV13 ICDI inh: inactive; RAD52 inh: inactive; Glyco luc inh: inactive; RAD54 inh: inactive; FN deposit inh: inactive

How did O=C(Nc1cccc([N+](=O)[O-])c1)c1cc(S(=O)(=O)N2CCOCC2)cs1 do in these assays?
CaV13 ICDI inh: inactive; RAD52 inh: inactive; Glyco luc inh: inactive; RAD54 inh: 57; FN deposit inh: inactive; DNA binding: inactive

How did CC(=O)N(C)C[C@H]1Oc2ncc(C#C[C@@H](C)O)cc2C(=O)N([C@@H](C)CO)C[C@H]1C do in these assays?
RAD52 inh: inactive; RAD54 inh: inactive; FN deposit inh: inactive

What do the screens show for `CCC(=O)N1CC(=O)N2[C@@H](CO)[C@@H](c3ccc(-c4ccc(C#N)cc4)cc3)[C@@H]2C1`?
RAD52 inh: inactive; FN deposit inh: inactive

What do the screens show for `CO[C@H]1CN(C)C(=O)c2ccc(NC(C)=O)cc2OC[C@H](C)N(C(=O)C2CCC2)C[C@H]1C`?
RAD52 inh: inactive; RAD54 inh: inactive; FN deposit inh: inactive

What do the screens show for `COc1ccc(S(=O)(=O)Nc2cccc3c2O[C@@H](CN(C)Cc2ccc(-c4ccccc4)cc2)[C@@H](C)CN([C@H](C)CO)C3=O)cc1`?
RAD52 inh: inactive; RAD54 inh: inactive

Results for CSc1nc(NCC(C)C)c2c3c(sc2n1)CN(C)CC3 ?
CaV13 ICDI inh: inactive; Glyco luc inh: inactive; RAD54 inh: inactive

What do the screens show for `COCC(=O)Nc1ccc2c(c1)C(=O)N(C)C[C@H](OC)[C@@H](C)CN(Cc1cccnc1)[C@H](C)CO2`?
RAD52 inh: inactive; RAD54 inh: inactive; FN deposit inh: inactive

How did CCN(CC)CCN(C(=O)c1ccc2ncsc2c1)c1nc2cc3c(cc2s1)OCO3 do in these assays?
RAD52 inh: inactive; Glyco luc inh: inactive; RAD54 inh: inconclusive; DNA binding: inactive

Results for CC=Cc1ccc2n(c1=O)C[C@@H]1[C@@H](CO)[C@H](C(=O)NCc3ccc4c(c3)OCO4)[C@H]2N1C(=O)COC (mixture of isomers) ?
RAD52 inh: inactive; RAD54 inh: inactive; FN deposit inh: inactive

Results for Cc1ccc(S(=O)(=O)N(C)C[C@@H]2Oc3ccc(NS(=O)(=O)c4ccc(F)cc4)cc3CC(=O)N([C@H](C)CO)C[C@@H]2C)cc1 ?
RAD52 inh: inactive; RAD54 inh: inactive

Results for CCOC(=O)c1cnc2c(CC)cccc2c1NCCCN1CCOCC1 ?
CaV13 ICDI inh: inactive; RAD52 inh: inactive; Glyco luc inh: inactive; RAD54 inh: inconclusive; FN deposit inh: inactive; DNA binding: inactive

Results for CCCN(CCC)CCCNC(=O)c1cc2c(=O)[nH]c3ccccc3c2s1 ?
CaV13 ICDI inh: inactive; RAD52 inh: inactive; Glyco luc inh: inactive; RAD54 inh: 51; FN deposit inh: inactive; DNA binding: inactive

How did C=CCc1ccccc1OCC(O)CN1CCN(CCN2C(=O)c3cccc4cccc(c34)C2=O)CC1 (stereo not drawn) do in these assays?
CaV13 ICDI inh: inactive; RAD52 inh: inactive; Glyco luc inh: inactive; RAD54 inh: 99; FN deposit inh: inactive; DNA binding: inactive

Results for CCN1CCN(CCCNC(=O)c2cc3c(=O)oc4ccc(C)cc4c3s2)CC1 ?
CaV13 ICDI inh: inactive; RAD52 inh: inactive; Glyco luc inh: inactive; RAD54 inh: 53; FN deposit inh: inactive; DNA binding: inactive

Source: PubChem (Broad Institute)
